Measured values reported in ChEMBL document CHEMBL3351896, “Small Molecule that Reverses Dexamethasone Resistance in T-cell Acute Lymphoblastic Leukemia (T-ALL)” (ACS Med Chem Lett, 2014).
pEC50: −log10 of the molar value. Active and inactive are the calls of the source. The rule behind the calls is not given here.

How the values were obtained:
Format in all cases: functional, cell-based
CUTLL1 [1] = test: Effect on SMC2 gene expression in human CUTLL1 cells in absence of 1 uM dexamethasone at 30 uM after 24 hrs by microarray method
Summary of the method: (§1)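 Human CUTLL1 T-ALL cells exposed for 24 h to vehicle (DMSO), dexamethasone alone (1 μM), test compound alone (30 μM), or dexamethasone 1 μM plus compound 30 μM, each in triplicate. Expression profiled by microarray. Glucocorticoid-regulated gene sets from ALL patients on glucocorticoid therapy scored by GSEA. Leading-edge genes compared between the combination and dexamethasone alone.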

CUTLL1 [2] = test: Effect on PFAS gene expression in human CUTLL1 cells in absence of 1 uM dexamethasone at 30 uM after 24 hrs by microarray method; summary of the method: as §1
[3] = Growth inhibition of human CUTLL1 cells in presence of 1 uM dexamethasone after 48 hrs by alamar blue assay; settings: CUTLL1, 48 h
Summary of the method: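 CUTLL1 cells given compound alone or with dexamethasone 1 μM. Growth inhibition measured by alamar blue after 48 h.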

CUTLL1 [4] = test: Growth inhibition of human CUTLL1 cells at 50 uM in presence of deferoxamine after 48 hrs by alamar blue assay
CUTLL1 [5] = test: Potentiation of dexamethasone-induced cytotoxicity against human CUTLL1 cells with high GR expression levels at 50 uM after 48 hrs by alamar blue assay
Summary of the method: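 Human CUTLL1 T-ALL cells engineered to express high (overexpressed) or low (knockdown) glucocorticoid receptor levels. Exposed to compound alone or with 1 μM dexamethasone. Alamar blue growth inhibition read after 48 h.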

CUTLL1 [6] = test: Effect on BCCIP gene expression in human CUTLL1 cells in presence of 1 uM dexamethasone at 30 uM after 24 hrs by microarray method
Summary of the method: (§2)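 CUTLL1 T-ALL cells exposed 24 h to vehicle (DMSO), dexamethasone alone (1 μM), test agent alone (30 μM), or dexamethasone (1 μM) plus test agent (30 μM), in triplicate. Expression profiled by microarray. Leading-edge genes from GSEA were compared between the dexamethasone-plus-agent and dexamethasone-alone groups, using glucocorticoid-regulated gene sets from ALL patients on glucocorticoid therapy.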

CUTLL1 [7] = test: Effect on SMAP2 gene expression in human CUTLL1 cells in presence of 1 uM dexamethasone at 30 uM after 24 hrs by microarray method; summary of the method: as §1
CUTLL1 [8] = test: Effect on MCM10 gene expression in human CUTLL1 cells in presence of 1 uM dexamethasone at 30 uM after 24 hrs by microarray method; summary of the method: as §2
CUTLL1 [9] = test: Growth inhibition of human CUTLL1 cells at 50 uM in presence of erastin after 48 hrs by alamar blue assay
CUTLL1 [10] = test: Effect on TWISTNB gene expression in human CUTLL1 cells in absence of 1 uM dexamethasone at 30 uM after 24 hrs by microarray method; summary of the method: as §1
CUTLL1 [11] = test: Increase in GR expression in human CUTLL1 cells at 50 uM after 6 hrs by Western blotting method
Summary of the method: (§3)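 CUTLL1 cells exposed to compound (25 or 50 μM) alone, with 1 μM dexamethasone, or with dexamethasone plus 1 μM RU486, for 6 or 24 h. GR measured as protein by Western blot and as transcript by RT-qPCR.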

CUTLL1 [12] = test: Effect on LILRB3 gene expression in human CUTLL1 cells in presence of 1 uM dexamethasone at 30 uM after 24 hrs by microarray method; summary of the method: as §2
CUTLL1 [13] = test: Effect on CDC45 gene expression in human CUTLL1 cells in presence of 1 uM dexamethasone at 30 uM after 24 hrs by microarray method; summary of the method: as §2
CUTLL1 [14] = test: Effect on PCNA gene expression in human CUTLL1 cells in absence of 1 uM dexamethasone at 30 uM after 24 hrs by microarray method; summary of the method: as §2
CUTLL1 [15] = test: Effect on E2F7 gene expression in human CUTLL1 cells in presence of 1 uM dexamethasone at 30 uM after 24 hrs by microarray method; summary of the method: as §2
CUTLL1 [16] = test: Effect on NHP2 gene expression in human CUTLL1 cells in absence of 1 uM dexamethasone at 30 uM after 24 hrs by microarray method; summary of the method: as §2
CUTLL1 [17] = test: Effect on BCCIP gene expression in human CUTLL1 cells in absence of 1 uM dexamethasone at 30 uM after 24 hrs by microarray method; summary of the method: as §2
CUTLL1 [18] = test: Effect on RRM1 gene expression in human CUTLL1 cells in absence of 1 uM dexamethasone at 30 uM after 24 hrs by microarray method; summary of the method: as §1
CUTLL1 [19] = test: Growth inhibition of human CUTLL1 cells at 50 uM in presence of etoposide after 48 hrs by alamar blue assay
CUTLL1 [20] = test: Increase in GR expression in human CUTLL1 cells at 50 uM after 6 hrs by RT-qPCR method; summary of the method: as §3
CUTLL1 [21] = test: Effect on USP1 gene expression in human CUTLL1 cells in absence of 1 uM dexamethasone at 30 uM after 24 hrs by microarray method; summary of the method: as §1
CUTLL1 [22] = test: Effect on SMC2 gene expression in human CUTLL1 cells in presence of 1 uM dexamethasone at 30 uM after 24 hrs by microarray method; summary of the method: as §1
CUTLL1 [23] = test: Effect on CHAF1A gene expression in human CUTLL1 cells in presence of 1 uM dexamethasone at 30 uM after 24 hrs by microarray method; summary of the method: as §2
CUTLL1 [24] = test: Effect on PFAS gene expression in human CUTLL1 cells in presence of 1 uM dexamethasone at 30 uM after 24 hrs by microarray method; summary of the method: as §1
CUTLL1 [25] = test: Effect on APITD1 gene expression in human CUTLL1 cells in absence of 1 uM dexamethasone at 30 uM after 24 hrs by microarray method; summary of the method: as §2
CUTLL1 [26] = test: Effect on GGNBP2 gene expression in human CUTLL1 cells in absence of 1 uM dexamethasone at 30 uM after 24 hrs by microarray method; summary of the method: as §2
CUTLL1 [27] = test: Effect on HELLS gene expression in human CUTLL1 cells in absence of 1 uM dexamethasone at 30 uM after 24 hrs by microarray method; summary of the method: as §2
CUTLL1 [28] = test: Effect on SKP2 gene expression in human CUTLL1 cells in presence of 1 uM dexamethasone at 30 uM after 24 hrs by microarray method; summary of the method: as §1
CUTLL1 [29] = test: Growth inhibition of human CUTLL1 cells at 50 uM in presence of MG262 after 48 hrs by alamar blue assay
CUTLL1 [30] = test: Effect on TSC22D3 gene expression in human CUTLL1 cells in presence of 1 uM dexamethasone at 30 uM after 24 hrs by microarray method; summary of the method: as §1
CUTLL1 [31] = test: Effect on RAD51AP1 gene expression in human CUTLL1 cells in presence of 1 uM dexamethasone at 30 uM after 24 hrs by microarray method; summary of the method: as §1
CUTLL1 [32] = test: Effect on DDIT4 gene expression in human CUTLL1 cells in presence of 1 uM dexamethasone at 30 uM after 24 hrs by microarray method; summary of the method: as §2
CUTLL1 [33] = test: Effect on NME1 gene expression in human CUTLL1 cells in absence of 1 uM dexamethasone at 30 uM after 24 hrs by microarray method; summary of the method: as §2

Compound: Nc1ncc(-c2ccncc2)c(C2CC2)n1
- Activity (CUTLL1 [1]): inactive
- Activity (CUTLL1 [2]): inactive
- pEC50 [3]: 4.55
- growth inhibition (GI) (CUTLL1 [4]): inactive
- Activity (CUTLL1 [5]): Active
- Activity (CUTLL1 [6]): Active
- Activity (CUTLL1 [7]): Active
- Activity (CUTLL1 [8]): Active
- growth inhibition (GI) (CUTLL1 [9]): inactive
- Activity (CUTLL1 [10]): inactive
- Activity (CUTLL1 [11]): Active
- Activity (CUTLL1 [12]): Active
- Activity (CUTLL1 [13]): Active
- Activity (CUTLL1 [14]): inactive
- Activity (CUTLL1 [15]): Active
- Activity (CUTLL1 [16]): inactive
- Activity (CUTLL1 [17]): inactive
- Activity (CUTLL1 [18]): inactive
- growth inhibition (GI) (CUTLL1 [19]): inactive
- Activity (CUTLL1 [20]): inactive
- Activity (CUTLL1 [21]): inactive
- Activity (CUTLL1 [22]): Active
- Activity (CUTLL1 [23]): Active
- Activity (CUTLL1 [24]): Active
- Activity (CUTLL1 [25]): inactive
- Activity (CUTLL1 [26]): inactive
- Activity (CUTLL1 [27]): inactive
- Activity (CUTLL1 [28]): Active
- growth inhibition (GI) (CUTLL1 [29]): inactive
- Activity (CUTLL1 [30]): Active
- Activity (CUTLL1 [31]): Active
- Activity (CUTLL1 [32]): Active
- Activity (CUTLL1 [33]): inactive
